Each block holds one compound with its values, some of them ahead of it. Activity calls are given as the source filed them. No cut-off for these calls is given here.
Experiments:
[1] = molecular target: Histone deacetylase 4 (Homo sapiens, UniProt P56524); experiment: Inhibition of human recombinant HDAC4 using non-histone trifluoroacetyl lysine substrate pre-incubated at room temperature for 15 mins before substrate addition by fluorimetric assay
[2] = molecular target: T1, Protein deacetylase HDAC6 (Homo sapiens, UniProt Q9UBN7); experiment: Inhibition of human recombinant HDAC6 pre-incubated at room temperature for 15 min before substrate addition by fluorimetric assay
T1 sequence (Q9UBN7 whole entry): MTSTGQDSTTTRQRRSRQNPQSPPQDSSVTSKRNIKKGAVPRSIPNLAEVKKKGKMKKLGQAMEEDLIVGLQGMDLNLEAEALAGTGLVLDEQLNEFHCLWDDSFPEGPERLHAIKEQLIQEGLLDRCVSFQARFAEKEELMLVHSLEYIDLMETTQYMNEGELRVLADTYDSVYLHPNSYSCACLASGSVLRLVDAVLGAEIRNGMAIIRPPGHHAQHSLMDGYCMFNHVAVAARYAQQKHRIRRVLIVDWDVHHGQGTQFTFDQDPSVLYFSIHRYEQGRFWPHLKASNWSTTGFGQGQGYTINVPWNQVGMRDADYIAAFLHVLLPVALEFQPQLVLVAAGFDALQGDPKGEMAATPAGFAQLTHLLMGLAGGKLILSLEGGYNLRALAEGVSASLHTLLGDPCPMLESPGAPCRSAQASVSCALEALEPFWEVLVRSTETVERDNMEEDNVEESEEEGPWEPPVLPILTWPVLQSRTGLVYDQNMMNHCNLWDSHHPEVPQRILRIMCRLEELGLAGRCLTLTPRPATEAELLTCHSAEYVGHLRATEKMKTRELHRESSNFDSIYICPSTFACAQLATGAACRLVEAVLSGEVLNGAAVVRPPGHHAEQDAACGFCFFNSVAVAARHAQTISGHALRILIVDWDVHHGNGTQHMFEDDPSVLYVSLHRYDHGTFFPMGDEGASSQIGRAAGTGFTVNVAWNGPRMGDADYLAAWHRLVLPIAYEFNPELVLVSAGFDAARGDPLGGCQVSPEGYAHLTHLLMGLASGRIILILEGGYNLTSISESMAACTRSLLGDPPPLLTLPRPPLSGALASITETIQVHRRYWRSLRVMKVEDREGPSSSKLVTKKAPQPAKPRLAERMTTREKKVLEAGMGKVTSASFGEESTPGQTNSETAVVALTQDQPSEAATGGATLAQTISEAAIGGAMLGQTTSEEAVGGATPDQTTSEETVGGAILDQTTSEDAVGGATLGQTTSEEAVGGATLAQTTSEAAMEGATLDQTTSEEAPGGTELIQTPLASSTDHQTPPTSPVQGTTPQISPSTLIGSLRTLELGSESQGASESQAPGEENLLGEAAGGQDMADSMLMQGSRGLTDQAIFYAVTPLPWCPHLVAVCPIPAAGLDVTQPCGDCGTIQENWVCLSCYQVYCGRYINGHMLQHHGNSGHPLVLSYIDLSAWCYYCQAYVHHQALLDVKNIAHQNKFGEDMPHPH

[3] = molecular target: Histone deacetylase 1 (Homo sapiens, UniProt Q13547); experiment: Inhibition of human recombinant HDAC1 using histone H3 substrate pre-incubated at room temperature for 15 mins before substrate addition by fluorimetric assay
[4] = system: U-937; experiment: Induction of granulocytic differentiation in human U937 cells assessed as increase in CD11c expression after 48 hrs by FACS method; type: functional, cell-based
Procedure, shortened: (§1)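 Granulocytic differentiation in U937 cells at 0.1, 1, 5, 10 and 25 μM for 24 and 48 h, with reference drugs at 5 μM as positive controls. Read-out was the percentage of CD11c-positive, propidium iodide-negative cells.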

[5] = Antiproliferative activity against human SANTO cells after 48 hrs by MTT assay; type: functional, cell-based
Procedure, shortened: (§2)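 Solid tumour cells grown in RPMI with 10% fetal calf serum and penicillin. Exponentially growing cells seeded in sextuplicate in 96-well plates (3 × 10³ cells/well), treated 24 h later at 1 to 50 μM for 48 h. Viability read by MTT.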

[6] = system: SW-620; experiment: Antiproliferative activity against human SW620 cells after 48 hrs by MTT assay; type: functional, cell-based; settings: SW-620, 48 h; procedure, shortened: as §2
[7] = system: A549; experiment: Antiproliferative activity against human A549 cells after 48 hrs by MTT assay; type: functional, cell-based; settings: A549, 48 h; procedure, shortened: as §2
[8] = system: U-937; experiment: Induction of cell cycle arrest in human U937 cells assessed as accumulation at S phase at 0.1 to 25 uM after 48 hrs by propidium iodide staining based FACS method; type: functional
Procedure, shortened: (§3)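 U937 cells treated at 0.1, 1, 5, 10 and 25 μM for 24 and 48 h, with reference drugs at 5 μM as positive controls. Cell-cycle distribution measured, with accumulation in S phase scored.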

[9] = cells; type: functional; settings: Homo sapiens, U-937, 24 h
[10] = system: MOLM-13; experiment: Antiproliferative activity against human MOLM13 cells after 48 hrs by Cell Titer GLo Assay; type: functional, cell-based; settings: MOLM-13, 48 h
Procedure, shortened: (§4)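 AML cells grown in RPMI with 10% fetal calf serum, antibiotics, amphotericin-B, 10 mM HEPES and 2 mM glutamine, kept at 200 000 cells/mL. Exponentially growing cells seeded in duplicate in 6-well plates (2 × 10⁵ cells/well), treated 24 h later at 1 to 50 μM for 48 h. Viability by Cell Titer GLo.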

[11] = system: U2OS; experiment: Antiproliferative activity against human U2OS cells after 48 hrs by MTT assay; type: functional, cell-based; procedure, shortened: as §2
[12] = system: HCC1937; experiment: Antiproliferative activity against human HCC1937 cells after 48 hrs by MTT assay; type: functional, cell-based; settings: HCC1937, 48 h; procedure, shortened: as §2
[13] = Antiproliferative activity against human KG1 cells after 48 hrs by Cell Titer GLo Assay; type: functional, cell-based; settings: KG-1, 48 h; procedure, shortened: as §4
[14] = system: M14; experiment: Antiproliferative activity against human M14 cells after 48 hrs by MTT assay; type: functional, cell-based; settings: M14, 48 h; procedure, shortened: as §2
[15] = system: MDA-MB-468; experiment: Antiproliferative activity against human MDA-MB-468 cells after 48 hrs by MTT assay; type: functional, cell-based; settings: MDA-MB-468, 48 h; procedure, shortened: as §2
[16] = system: U-937; experiment: Induction of granulocytic differentiation in human U937 cells assessed as increase in CD11c expression at 5 uM after 48 hrs by FACS method; type: functional; procedure, shortened: as §1
[17] = system: HEL; experiment: Antiproliferative activity against human HEL cells after 48 hrs by Cell Titer GLo Assay; type: functional, cell-based; procedure, shortened: as §4
[18] = Antiproliferative activity against human U937 cells after 48 hrs by Cell Titer GLo Assay; type: functional, cell-based; settings: U-937, 48 h; procedure, shortened: as §4
[19] = system: U-937; experiment: Induction of cell cycle arrest in human U937 cells assessed as accumulation at S phase at 1 uM after 48 hrs by propidium iodide staining based FACS method; type: functional; procedure, shortened: as §3
[20] = system: U-937; experiment: Induction of apoptosis in human U937 cells assessed as accumulation at pre-G1 phase after 48 hrs by propidium iodide staining based FACS method; type: functional, cell-based
Procedure, shortened: (§5)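 U937 cells exposed to 0.1, 1, 5, 10 and 25 μM for 24 and 48 h. Reference drugs at 5 μM served as positive controls. Apoptosis taken as the percentage of cells in the pre-G1 peak.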

[21] = Antiproliferative activity against human HL60 cells after 48 hrs by Cell Titer GLo Assay; type: functional, cell-based; settings: HL-60, 48 h; procedure, shortened: as §4
[22] = Antiproliferative activity against human HCT116 cells after 48 hrs by MTT assay; type: functional, cell-based; settings: HCT-116, 48 h; procedure, shortened: as §2
[23] = system: U-937; experiment: Induction of apoptosis in human U937 cells assessed as accumulation at pre-G1 phase at 25 uM after 48 hrs by propidium iodide staining based FACS method; type: functional; procedure, shortened: as §5
[24] = system: U-937; experiment: Induction of apoptosis in human U937 cells assessed as accumulation at pre-G1 phase at 5 uM after 48 hrs by propidium iodide staining based FACS method; type: functional; procedure, shortened: as §5
[25] = system: U-937; settings: Homo sapiens, at 2.5 µM
[26] = system: U-937; experiment: Induction of cell cycle arrest in human U937 cells assessed as accumulation at S phase at 5 uM after 48 hrs by propidium iodide staining based FACS method; type: functional; procedure, shortened: as §3

Sequence of Histone deacetylase 4 (P56524 whole entry): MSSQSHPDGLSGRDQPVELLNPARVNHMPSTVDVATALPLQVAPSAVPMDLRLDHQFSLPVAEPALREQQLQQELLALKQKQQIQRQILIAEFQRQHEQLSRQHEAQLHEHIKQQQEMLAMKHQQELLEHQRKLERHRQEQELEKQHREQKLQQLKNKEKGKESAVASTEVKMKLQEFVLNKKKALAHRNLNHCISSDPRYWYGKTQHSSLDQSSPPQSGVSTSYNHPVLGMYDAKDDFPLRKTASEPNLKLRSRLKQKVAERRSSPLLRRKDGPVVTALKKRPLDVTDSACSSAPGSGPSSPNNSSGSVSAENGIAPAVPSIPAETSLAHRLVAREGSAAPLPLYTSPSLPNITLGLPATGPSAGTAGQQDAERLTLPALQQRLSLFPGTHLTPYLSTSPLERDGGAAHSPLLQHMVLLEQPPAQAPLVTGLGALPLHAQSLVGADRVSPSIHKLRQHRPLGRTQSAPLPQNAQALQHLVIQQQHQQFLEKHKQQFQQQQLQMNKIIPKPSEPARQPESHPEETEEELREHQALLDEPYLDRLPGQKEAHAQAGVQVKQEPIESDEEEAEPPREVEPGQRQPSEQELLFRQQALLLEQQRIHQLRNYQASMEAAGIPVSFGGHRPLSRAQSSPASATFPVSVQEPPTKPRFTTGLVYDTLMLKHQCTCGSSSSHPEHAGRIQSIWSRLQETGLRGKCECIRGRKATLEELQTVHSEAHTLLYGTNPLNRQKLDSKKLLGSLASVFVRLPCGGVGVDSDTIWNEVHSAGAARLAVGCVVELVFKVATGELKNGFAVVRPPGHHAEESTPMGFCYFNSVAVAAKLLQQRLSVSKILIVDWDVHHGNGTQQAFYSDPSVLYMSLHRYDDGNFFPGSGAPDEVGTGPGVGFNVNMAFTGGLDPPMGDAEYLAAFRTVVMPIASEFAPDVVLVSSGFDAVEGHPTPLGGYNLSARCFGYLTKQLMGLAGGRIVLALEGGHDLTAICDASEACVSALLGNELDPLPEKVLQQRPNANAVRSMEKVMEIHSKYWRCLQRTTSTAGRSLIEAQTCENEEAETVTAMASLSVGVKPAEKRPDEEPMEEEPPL
Sequence of Histone deacetylase 1 (Q13547 whole entry): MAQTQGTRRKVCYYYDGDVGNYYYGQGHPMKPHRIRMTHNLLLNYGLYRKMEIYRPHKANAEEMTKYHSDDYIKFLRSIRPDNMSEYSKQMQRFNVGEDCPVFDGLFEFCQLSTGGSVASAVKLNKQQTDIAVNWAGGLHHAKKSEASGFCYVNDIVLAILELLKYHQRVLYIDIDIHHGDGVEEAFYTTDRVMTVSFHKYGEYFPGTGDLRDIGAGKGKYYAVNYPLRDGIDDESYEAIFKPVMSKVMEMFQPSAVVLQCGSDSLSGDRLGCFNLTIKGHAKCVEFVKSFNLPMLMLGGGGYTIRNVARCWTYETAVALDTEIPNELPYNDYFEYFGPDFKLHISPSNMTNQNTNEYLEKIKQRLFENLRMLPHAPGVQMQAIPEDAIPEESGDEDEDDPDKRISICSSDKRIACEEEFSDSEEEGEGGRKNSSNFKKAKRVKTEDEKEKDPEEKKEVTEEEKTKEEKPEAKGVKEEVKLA

SMILES: Nc1ccccc1NC(=O)c1ccc(CNC(=O)OCc2cccnc2)cc1 [ENTINOSTAT]
Activity [16]: 47%

SMILES: Nc1ccccc1NC(=O)/C=C/c1ccc(-c2nnc(Cc3ccc4ccccc4c3)o2)cc1
IC50 [1]: > 20 µM
IC50 [2]: > 20 µM
IC50 [3]: 2.4 µM

SMILES: O=C(NO)c1ccc(-c2nnc(Cc3cccc4ccccc34)o2)cc1
IC50 [1]: > 20 µM
IC50 [2]: 4.1 µM
IC50 [3]: 9.9 µM

SMILES: O=C(/C=C/c1ccc(Cc2nnc(Cc3cccc4ccccc34)o2)cc1)NO
IC50 [5]: 24 µM
IC50 [6]: 5.1 µM
Activity [23]: 74%
IC50 [7]: 29.5 µM
Activity [24]: 58%
IC50 [1]: > 20 µM
IC50 [10]: 2.2 µM
IC50 [11]: 50 µM
IC50 [12]: 33.6 µM
inhibition [25]: Active
IC50 [13]: 2.6 µM
IC50 [14]: 45 µM
IC50 [15]: 18.4 µM
IC50 [2]: 0.03 µM
IC50 [17]: 4.1 µM
IC50 [18]: 7.8 µM
IC50 [3]: 0.2 µM
Activity [20]: Dose-dependent effect
IC50 [21]: 6 µM
IC50 [22]: 21.3 µM
Activity [4]: Dose-dependent effect

SMILES: Nc1ccccc1NC(=O)/C=C/c1ccc(-c2nnc(Cc3c[nH]c4ccccc34)o2)cc1
IC50 [1]: > 20 µM
IC50 [2]: > 20 µM
IC50 [3]: 1.5 µM

SMILES: Nc1ccccc1NC(=O)/C=C/c1ccc(-c2nnc(Cc3cccc4ccccc34)o2)cc1
IC50 [1]: > 20 µM
IC50 [2]: > 20 µM
IC50 [3]: 1 µM
Activity [4]: Dose-dependent effect

SMILES: O=C(CCCCCCC(=O)Nc1ccccc1)NO [VORINOSTAT]
Activity [24]: 48%
Activity [26]: Active

Continued, in another order:

IC50 [1]: > 20 µM
IC50 [2]: > 20 µM
IC50 [3]: 4.1 µM
SMILES: Nc1ccccc1NC(=O)/C=C/c1ccc(Cc2nnc(Cc3cccc4ccccc34)o2)cc1

IC50 [1]: > 20 µM
IC50 [2]: 16.1 µM
IC50 [3]: 0.3 µM
SMILES: Nc1ccccc1NC(=O)c1ccc(-c2nnc(Cc3cccc4ccccc34)o2)cc1
Activity [4]: Dose-dependent effect

IC50 [1]: > 20 µM
IC50 [2]: 0.06 µM
IC50 [3]: 0.8 µM
SMILES: O=C(/C=C/c1ccc(-c2nnc(Cc3cccc4ccccc34)o2)cc1)NO

IC50 [6]: 6.7 µM
IC50 [7]: 23.6 µM
IC50 [1]: > 20 µM
IC50 [10]: 1.6 µM
IC50 [11]: 20.4 µM
IC50 [12]: 29.8 µM
IC50 [15]: 19.6 µM
IC50 [2]: 8.9 µM
IC50 [3]: 0.2 µM
SMILES: Nc1ccccc1NC(=O)c1ccc(Cc2nnc(Cc3cccc4ccccc34)o2)cc1
IC50 [5]: 17.4 µM
Activity [8]: Active
inhibition at 2.5 µM [9]: 75%
IC50 [13]: 1.8 µM
IC50 [14]: 43.3 µM
Activity [16]: 45%
IC50 [17]: 2 µM
IC50 [18]: 1.8 µM
Activity [19]: Active
Activity [20]: Dose-dependent effect
IC50 [21]: 2.8 µM
IC50 [22]: 24.7 µM
Activity [4]: Dose-dependent effect

IC50 [1]: 15.2 µM
IC50 [2]: 0.03 µM
IC50 [3]: 0.6 µM
SMILES: O=C(/C=C/c1ccc(-c2nnc(Cc3c[nH]c4ccccc34)o2)cc1)NO

IC50 [1]: 7.8 µM
IC50 [2]: 1.2 µM
IC50 [3]: 0.2 µM
SMILES: O=C(NO)c1ccc(Cc2nnc(Cc3cccc4ccccc34)o2)cc1
Activity [8]: Active
Activity [20]: Dose-dependent effect

From ChEMBL document CHEMBL3351281, “1,3,4-Oxadiazole-containing histone deacetylase inhibitors: anticancer activities in cancer cells” (J Med Chem, 2014)
